In ChEMBL document CHEMBL2396655, “Design, synthesis, and biological evaluation of (E)-N-aryl-2-arylethenesulfonamide analogues as potent and orally bioavailable microtubule-targeted anticancer agents” (J Med Chem, 2013):
Converted amounts (≈) assume the structure as drawn. The source made the active and inactive calls. The calls are words filed in the database; no cut-off is given here.

Key:
DU-145 [1] = assay: Mitotoic arrest in human DU145 cells assessed as misalignment of chromosomes at 25 nM after 24 hrs by FITC and propidium iodide staining-based confocal laser microscopic analysis; assay type: functional, cell-based
Procedure, shortened: (§1)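 DU145 cells grown on glass coverslips, exposed to 0.025 μM for 24 h, fixed in 4% paraformaldehyde, permeabilized in PBS with 10% FBS/0.1% Triton X-100, stained with FITC-conjugated anti-α-tubulin (DM1A, 1 h, 37 °C) and propidium iodide (1 μg/mL, 5 min), then imaged by confocal microscopy (60× objective, XYZ-sectioning); DMSO-treated cells as vehicle.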

BT-20 = assay: Antitumor activity against human BT20 cells xenografted in NCR-nu/nu mouse assessed as reduction in tumor volume at 20 mg/kg, ip treated 3 times a week for 2 weeks measured on alternate days for 14 days; assay type: functional, organism-based; parameters: dose 20 mg/kg
Procedure, shortened: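 Female athymic NCr-nu/nu mice were implanted subcutaneously in the hind leg with 0.5–1.0×10⁷ BT20 cells. Mice were paired once tumours reached about 100–150 mm³ (vehicle N=7, treated N=8). Dosing was 20 mg/kg IP in DMSO (0.1 mL), 3×/week for 2 weeks. Calipers measured two dimensions; volume = L×S²×π/6. Body weight was recorded at each measurement.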

DU-145 [2] = assay: Induction of apoptosis in human DU145 cells assessed as increase in PARP cleavage at 10 to 20 nM after 24 to 72 hrs by Western blotting analysis; assay type: functional, cell-based
Procedure, shortened: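 DU145 cells were plated at 1.0×10⁶ per plate and treated 24 h later with DMSO or increasing concentrations, then harvested at set time points. Cells were lysed in 0.1% Triton X-100 buffer with protease inhibitors. Equal protein was run on 10% SDS-PAGE, blotted with anti-PARP and detected with IRDye 800 secondary on Odyssey.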

DU-145 [3] = assay: Cell cycle arrest in human DU145 cells assessed as accumulation at G2/M phase at 0.005 uM after 24 hrs by propidium iodide staining-based FACS flow cytometric analysis; assay type: functional
Procedure, shortened: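 DU145 cells were plated at 1.0×10⁶ per dish in DMEM/10% FBS and treated 24 h later with increasing concentrations. After 24 h, attached and floating cells were pooled and fixed in ice-cold 70% ethanol for at least 24 h. Cells were stained with propidium iodide (50 μg/mL) plus RNase A for 30 min at 37 °C, then read on a FACScan with cell-cycle modelling.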

MDCK [4] = assay: Apparent permeability from basolateral to apical side in MDCK cells expressing MDR-1 at 10 uM after 90 mins by LC-MS/MS analysis; assay type: ADME, cell-based, Canis lupus familiaris; settings: dog, 1.5 h
Procedure, shortened: (§2)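 MDCK-MDR1 (Pgp-expressing) monolayers were used 3–4 days post-seeding, only if TEER exceeded 1000 Ω·cm² before and after the run. Compound starting concentration was 10 μM. Transport was measured A→B and B→A over 90 min and quantified by LC/MS/MS. Apparent permeabilities gave the efflux ratio.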

Mus musculus [5] = assay: Clearance in ICR mouse at 5 mg/kg, iv by LC-MS/MS analysis; assay type: ADME, organism-based; parameters: dose 5 mg/kg, route intravenous; settings: in vivo
Procedure, shortened: (§3)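 Male ICR mice, 6–8 weeks old, N=3 per group. Single 5 mg/kg dose in NMP:PEG300:water (1:4:5 v/v), given as IV bolus or oral gavage. Serial arterial blood was drawn through a carotid cannula at 2–360 min. Plasma was protein-precipitated with acetonitrile containing internal standard and assayed by LC/MS/MS. Parameters were derived by noncompartmental analysis.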

Liver = assay: Metabolic stability in rat liver S9 fraction assessed as compound remaining at 10 uM after 1 hr by LC-MS/MS analysis; assay type: ADME, subcellular; settings: s9, 1 h
Procedure, shortened: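 Compound at 10 μM was incubated with rat, dog or human liver S9 fraction (1 mg/mL) for 0, 30 and 60 min. Parent remaining at 1 h was quantified by LC-MS/MS.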

[6] = Solubility of the compound in PBS by nephelometric analysis; assay type: physicochemical
Procedure, shortened: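 Aqueous solubility in PBS was measured by nephelometry; the limit of complete solubility was taken as the concentration giving a statistical increase of light scattering over blank.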

Tubulin (Homo sapiens) = Tubulin (Homo sapiens) (UniProt P68371+Q9H4B7+P0DPH7+P68366+Q13509+Q71U36+P04350+Q3ZCM7+P07437+P68363+Q9BQE3+Q6PEY2+Q13885+Q9BVA1+Q9BUF5); assay: Inhibition of tubulin polymerization in human DU145 cells after 24 hrs by Western blotting analysis; assay type: cell-based; settings: DU-145
BT-474 = assay: Cytotoxicity against human BT474 cells after 96 hrs by trypan blue exclusion assay; assay type: functional; settings: BT-474, 96 h
Procedure, shortened: (§4)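 Cells were grown in DMEM or RPMI with 10% FBS and plated at 2.5×10⁴ cells/well in 12-well dishes. Compounds were added 24 h later at various concentrations. After 96 h, viable cells were counted by trypan blue exclusion from duplicate wells. Results are the mean of two independent experiments.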

Tubulin = Tubulin (Sus scrofa, UniProt P02554+P02550); assay: Competitive binding affinity to pig brain tubulin colchicine binding site after 1 hr by mass spectrophotometric analysis in presence of colchicine; assay type: tissue-based
Procedure, shortened: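 Porcine brain tubulin (1.0 mg/mL) in PIPES 80 mM, MgCl₂ 2 mM, EGTA 0.5 mM, pH 6.9, at 37 °C. Competitor was 0.1–100 μM for 1 h. Unbound ligand in the 30 kDa ultrafiltrate was measured by MS. Runs were in triplicate; IC50 came from a Hill fit.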

[7] = Cytotoxicity against human Caco2 cells after 1 hr by Alamar Blue assay; assay type: cell-based; settings: Caco-2 cells, read-out: LD50
DU-145 [8] = assay: Mitotoic arrest in human DU145 cells assessed as presence of micronucleated cells at 25 nM after 24 hrs by FITC and propidium iodide staining-based confocal laser microscopic analysis; assay type: functional, cell-based; procedure, shortened: as §1
Plasma = assay: Plasma protein binding in human at 10 to 50 uM by equilibrium dialysis; assay type: ADME, cell-free
2008 = assay: Growth inhibition of human 2008 cells; assay type: functional
A-431 = assay: Cytotoxicity against human A431 cells after 96 hrs by trypan blue exclusion assay; assay type: functional; settings: A-431, 96 h; procedure, shortened: as §4
NCI-H417 = assay: Cytotoxicity against human NCI-N417 cells after 96 hrs by trypan blue exclusion assay; assay type: functional; settings: NCI-H417, 96 h
Procedure, shortened: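 Cells grown in DMEM or RPMI with 10% FBS and 1 unit/mL penicillin-streptomycin, seeded in 12-well dishes at 2.5 ×10⁴ cells/mL/well. Compound added 24 h later at various concentrations. Viable cells counted by trypan blue exclusion from duplicate wells after 96 h. Value taken from dose-response curves of two independent experiments.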

Bos taurus = species: Bos taurus; assay: Inhibition of bovine brain tubulin assessed as destabilization of microtubule polymerization at 10 uM over 40 mins by spectrophotometric analysis
Procedure, shortened: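 Purified bovine brain tubulin was incubated at 37 °C with 10 μM compound, DMSO or reference agents. Polymerization was followed as rising absorbance at 340 nm over 40 min. Data are representative of three independent experiments.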

MDCK [9] = assay: Apparent permeability from apical to basolateral side in MDCK cells expressing MDR-1 at 10 uM after 90 mins by LC-MS/MS analysis; assay type: ADME, cell-based, Canis lupus familiaris; settings: dog, 1.5 h; procedure, shortened: as §2
Mus musculus [10] = assay: AUC in ICR mouse at 5 mg/kg, po by LC-MS/MS analysis; assay type: ADME, organism-based, Plasma; parameters: dose 5 mg/kg, route oral; settings: in vivo; procedure, shortened: as §3

COc1cc(OC)c(/C=C/S(=O)(=O)Nc2ccc(OC)c(N)c2)c(OC)c1
Activity (DU-145 [1]): Active | Activity (BT-20): Active | Activity (DU-145 [2]): Active | Activity (DU-145 [3]): Active | Papp (MDCK [4]): 72 ×10⁻⁶ cm/s | CL (Mus musculus [5]): 41.3 mL/min/kg | Stability (Liver): 33% | solubility kinetic [6]: 62.5 µM (≈ 24.7 µg/mL) | inhibition (Tubulin (Homo sapiens)): Dose-dependent effect | GI50 (BT-474): 0.01 µM | IC50 (Tubulin): 3.68 µM | CC50 at 1 h [7]: > 1000 µM | Activity (DU-145 [8]): Active | PPB (Plasma): 99.67% | GI50 2008: 0.006 µM | GI50 (A-431): 0.005 µM | GI50 (NCI-H417): 0.004 µM | inhibition (Bos taurus): Active | Papp (MDCK [9]): 9.1 ×10⁻⁶ cm/s | AUC (Mus musculus [10]): 700 ng·h/mL
